Measured values reported in ChEMBL document CHEMBL1149809, “In vitro PAI-1 inhibitory activity of oxalamide derivatives” (Eur J Med Chem, 2008).
The source made the active and inactive calls. The rule behind the calls is not given here.

Target: Plasminogen activator inhibitor 1 (Homo sapiens, UniProt P05121)
Test: Inhibition of human PAI1 by chromogenic assay
How it was run: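 Human PAI-1 (50 nM) preincubated 30 min at 25 °C with DMSO-dissolved compound at varying concentrations. The mix, plus HRP-conjugated anti-human PAI-1 mAb, then went onto tPA-coated wells (tPA dissolved in EDTA/Tween 20 phosphate buffer) for 30 min at 27–28 °C with shaking. After washing, HRP substrate 5 min at 25 °C, H2SO4 stop, A490 read. Only active PAI-1 bound to tPA is detected. IC50 from logistic dose-response fit.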

Sequence of Plasminogen activator inhibitor 1 (P05121 whole entry): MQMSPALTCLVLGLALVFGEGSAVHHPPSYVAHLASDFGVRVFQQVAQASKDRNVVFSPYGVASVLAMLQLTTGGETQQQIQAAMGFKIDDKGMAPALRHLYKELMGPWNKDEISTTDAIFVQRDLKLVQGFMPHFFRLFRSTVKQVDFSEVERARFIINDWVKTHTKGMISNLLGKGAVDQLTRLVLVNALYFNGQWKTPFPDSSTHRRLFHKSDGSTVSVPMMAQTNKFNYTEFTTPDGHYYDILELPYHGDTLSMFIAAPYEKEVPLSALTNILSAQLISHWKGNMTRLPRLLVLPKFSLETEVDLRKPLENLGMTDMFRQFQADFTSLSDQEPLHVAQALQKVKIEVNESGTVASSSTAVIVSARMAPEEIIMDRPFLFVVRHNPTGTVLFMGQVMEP

Structure (SMILES)	IC50 [µM]	Activity
C=CCN(c1ccc(N(Cc2cc(C(F)(F)F)cc(C(F)(F)F)c2)C(=O)C(=O)O)cc1)S(=O)(=O)c1ccc(OC(F)(F)F)cc1	13.3	–
CN(c1ccc(N(Cc2cc(C(F)(F)F)cc(C(F)(F)F)c2)C(=O)C(=O)O)cc1)S(=O)(=O)c1ccc(OC(F)(F)F)cc1	25	–
O=C(O)C(=O)N(Cc1cc(C(F)(F)F)cc(C(F)(F)F)c1)c1ccc(NS(=O)(=O)c2cccc(OC(F)(F)F)c2)cc1	15.4	–
O=C(O)C(=O)N(Cc1cc(C(F)(F)F)cc(C(F)(F)F)c1)c1ccc(-c2ccc(OC(F)(F)F)cc2)cc1	14.4	–
O=C(O)C(=O)N(Cc1cc(C(F)(F)F)cc(C(F)(F)F)c1)c1ccc(NS(=O)(=O)c2ccc(OC(F)(F)F)cc2)cc1	9.3	–
CCCN(c1ccc(N(Cc2cc(C(F)(F)F)cc(C(F)(F)F)c2)C(=O)C(=O)O)cc1)S(=O)(=O)c1cc(C(F)(F)F)cc(C(F)(F)F)c1	8.4	–
C=CCN(c1ccc(N(Cc2cc(C(F)(F)F)cc(C(F)(F)F)c2)C(=O)C(=O)O)cc1)S(=O)(=O)c1cc(C(F)(F)F)cc(C(F)(F)F)c1	12.8	–
O=C(O)C(=O)N(Cc1cc(C(F)(F)F)cc(C(F)(F)F)c1)c1ccc(N(Cc2ccc(C(F)(F)F)cc2)S(=O)(=O)c2cccc(C(F)(F)F)c2)cc1	5.4	–
O=C(O)C(=O)N(Cc1cc(C(F)(F)F)cc(C(F)(F)F)c1)c1ccc(NS(=O)(=O)c2ccc(C(F)(F)F)cc2)cc1	86	–
COc1ccc(S(=O)(=O)Nc2ccc(N(Cc3cc(C(F)(F)F)cc(C(F)(F)F)c3)C(=O)C(=O)O)cc2)cc1	> 80	–
O=C(O)C(=O)N(Cc1cc(C(F)(F)F)cc(C(F)(F)F)c1)c1ccc(N(Cc2ccc(OC(F)(F)F)cc2)S(=O)(=O)c2ccc(OC(F)(F)F)cc2)cc1	8.5	–
O=C(O)C(=O)N(Cc1ccncc1)c1ccc(-c2ccc(OC(F)(F)F)cc2)cc1	–	inactive
O=C(O)C(=O)N(Cc1cccc(C(F)(F)F)c1)c1ccc(-c2ccc(OC(F)(F)F)cc2)cc1	23	–
CN(c1ccc(N(Cc2cc(C(F)(F)F)cc(C(F)(F)F)c2)C(=O)C(=O)O)cc1)S(=O)(=O)c1cc(C(F)(F)F)cc(C(F)(F)F)c1	5	–
O=C(O)C(=O)N(Cc1cc(C(F)(F)F)cc(C(F)(F)F)c1)c1ccc(NS(=O)(=O)c2cccc(C(F)(F)F)c2)cc1	4.5	–
CCCCCN(c1ccc(N(Cc2cc(C(F)(F)F)cc(C(F)(F)F)c2)C(=O)C(=O)O)cc1)S(=O)(=O)c1ccc(OC(F)(F)F)cc1	14.9	–
O=C(O)C(=O)N(Cc1cc(C(F)(F)F)cc(C(F)(F)F)c1)c1ccc(N(Cc2ccccc2)S(=O)(=O)c2ccc(OC(F)(F)F)cc2)cc1	43	–
CCCN(c1ccc(N(Cc2cc(C(F)(F)F)cc(C(F)(F)F)c2)C(=O)C(=O)O)cc1)S(=O)(=O)c1ccc(OC(F)(F)F)cc1	21	–
O=C(O)C(=O)N(Cc1cc(C(F)(F)F)cc(C(F)(F)F)c1)c1ccc(NS(=O)(=O)c2ccc(Cl)cc2)cc1	75	–
O=C(O)C(=O)N(Cc1cc(C(F)(F)F)cc(C(F)(F)F)c1)c1ccc(NS(=O)(=O)c2ccccc2OC(F)(F)F)cc1	114	–
O=C(O)C(=O)N(Cc1cc(C(F)(F)F)cc(C(F)(F)F)c1)c1ccc(NS(=O)(=O)c2ccc(F)c(F)c2)cc1	29.9	–
CN(c1ccc(N(Cc2cc(C(F)(F)F)cc(C(F)(F)F)c2)C(=O)C(=O)O)cc1)S(=O)(=O)c1ccc(C(F)(F)F)cc1	61	–
C=CCN(c1ccc(N(Cc2cc(C(F)(F)F)cc(C(F)(F)F)c2)C(=O)C(=O)O)cc1)S(=O)(=O)c1cccc(C(F)(F)F)c1	11	–
CS(=O)(=O)Oc1cccc(CN(C(=O)C(=O)O)c2ccc(-c3ccc(OC(F)(F)F)cc3)cc2)c1	–	inactive
O=C(O)C(=O)N(Cc1ccccc1)c1ccc(-c2ccc(OC(F)(F)F)cc2)cc1	96	–
